ChEMBL document CHEMBL4368878 (Medchemcomm, 2018)
Activity calls are given as the source filed them. The rule behind the calls is not given here.

Experiments:
Cannabinoid receptor 2 [1] = molecular target: T1, Cannabinoid receptor 2 (Homo sapiens, UniProt P34972); experiment: Displacement of [3H]CP55940 from recombinant human CB2 receptor expressed in HEK293 cell membranes at 10 uM measured after 90 mins relative to control
Cannabinoid receptor 1 = Cannabinoid receptor 1 (Homo sapiens, UniProt P21554); experiment: Displacement of [3H]CP55940 from recombinant human CB1 receptor expressed in HEK293 cell membranes measured after 90 mins
Cannabinoid receptor 1, sequence (P21554 whole entry): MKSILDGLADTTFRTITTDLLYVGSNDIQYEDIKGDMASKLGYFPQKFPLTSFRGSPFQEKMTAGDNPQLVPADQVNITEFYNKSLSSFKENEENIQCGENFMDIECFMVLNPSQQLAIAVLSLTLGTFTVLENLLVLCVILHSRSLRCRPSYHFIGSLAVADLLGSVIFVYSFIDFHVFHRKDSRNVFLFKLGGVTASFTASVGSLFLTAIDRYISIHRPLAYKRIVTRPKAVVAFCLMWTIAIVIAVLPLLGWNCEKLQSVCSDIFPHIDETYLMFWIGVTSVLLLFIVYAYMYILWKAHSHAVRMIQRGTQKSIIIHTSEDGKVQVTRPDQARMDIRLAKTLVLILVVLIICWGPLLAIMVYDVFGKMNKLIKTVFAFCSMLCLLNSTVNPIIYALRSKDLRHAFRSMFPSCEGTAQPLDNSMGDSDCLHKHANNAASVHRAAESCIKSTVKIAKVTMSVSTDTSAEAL
How it was run: (§1)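 Membranes from HEK-293 cells stably expressing human recombinant CB1 (Bmax 2.5 pmol/mg protein) or CB2 (Bmax 4.7 pmol/mg protein). [3H]-CP-55,940 was used at 0.14 nM for CB1 (Kd 0.18 nM) and 0.084 nM for CB2 (Kd 0.31 nM), with increasing test concentrations, 90 min at 30 °C. Non-specific binding was set with 10 μM WIN 55212-2. Ki came from IC50 via Cheng–Prusoff; n ≥ 3, mean ± SEM. SI = CB1 Ki / CB2 Ki.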

[2] = molecular target: Cannabinoid receptor 1 (CB1) (Homo sapiens, UniProt P21554); experiment: Displacement of [3H]CP55940 from recombinant human CB1 receptor expressed in HEK293 cell membranes at 10 uM measured after 90 mins relative to control; conditions: probe [3H]CP55940
Cannabinoid receptor 1 (CB1), sequence (P21554 whole entry): as above

Cannabinoid receptor 2 [3] = molecular target: T1, Cannabinoid receptor 2; experiment: Displacement of [3H]CP55940 from recombinant human CB2 receptor expressed in HEK293 cell membranes measured after 90 mins; how it was run: as §1
Cannabinoid receptor 2 [4] = molecular target: T1, Cannabinoid receptor 2; experiment: Antagonist/inverse agonist activity at recombinant human CB2 receptor expressed in HEK293 cell membranes assessed as increase in NKH-477-induced cAMP accumulation measured after 30 mins by luminescence assay; type: functional, cell-based
Homo sapiens = species on record: Homo sapiens; experiment: Selectivity index, ratio of Ki for displacement of [3H]CP55940 from recombinant human CB1 receptor expressed in HEK293 cell membranes to Ki for displacement of [3H]CP55940 from recombinant human CB2 receptor expressed in HEK293 cell membranes; how it was run: as §1
Cannabinoid receptor 2 [5] = molecular target: T1, Cannabinoid receptor 2; experiment: Antagonist/inverse agonist activity at recombinant human CB2 receptor expressed in HEK293 cell membranes assessed as increase in NKH-477-induced cAMP accumulation preincubated followed by CB2 agonist JWH-133 addition and measured after 30 mins by luminescence assay; type: functional, cell-based

T1 sequence (P34972 whole entry): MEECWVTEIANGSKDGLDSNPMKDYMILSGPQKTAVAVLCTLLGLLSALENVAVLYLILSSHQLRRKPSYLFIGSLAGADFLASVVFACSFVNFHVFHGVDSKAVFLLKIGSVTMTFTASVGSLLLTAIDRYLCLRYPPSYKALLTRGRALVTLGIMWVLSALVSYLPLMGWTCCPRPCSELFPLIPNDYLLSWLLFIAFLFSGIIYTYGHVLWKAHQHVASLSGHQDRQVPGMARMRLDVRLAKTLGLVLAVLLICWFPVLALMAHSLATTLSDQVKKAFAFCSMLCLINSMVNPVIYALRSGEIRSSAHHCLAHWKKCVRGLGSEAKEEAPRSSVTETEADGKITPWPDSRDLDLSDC

| Compound | inhibition (Cannabinoid receptor 2 [1]) [%] | Ki (Cannabinoid receptor 1) [µM] | inhibition at 1.5 h, 10 µM [2] [%] | Ki (Cannabinoid receptor 2 [3]) [µM] | Activity (Cannabinoid receptor 2 [4]) | Ratio Ki (Homo sapiens) | Activity (Cannabinoid receptor 2 [5]) |
| --- | --- | --- | --- | --- | --- | --- | --- |
| CCN(CC)CCCn1c(Cn2nc3ccccc3n2)nc2cc(C(C)=O)ccc21 | 17.5 | > 10 | 15 | > 10 | – | – | – |
| CCN(CC)CCn1c(-c2ccc(OC)cc2)nc2cc(C(F)(F)F)ccc21 | 46.9 | > 10 | 1.95 | > 10 | – | – | – |
| Clc1ccc2c(c1)nc(Cn1nc3ccccc3n1)n2CC[C@@H]1CCCN2CCCC[C@H]12 | 10.1 | > 10 | 17.6 | > 10 | – | – | – |
| CCCCn1c(Cc2ccc(Cl)c(Cl)c2)nc2cc(C(F)(F)F)ccc21 | 94.3 | 10 | 53.9 | 0.37 | Active | 27 | Active |
| COc1ccc(Cc2nc3cc(C(F)(F)F)ccc3n2C[C@@H]2CCCN3CCCC[C@H]23)cc1 | 19.7 | > 10 | 5.5 | > 10 | – | – | – |
| COc1ccc(Cc2nc3cc(C(C)=O)ccc3n2C[C@@H]2CCCN3CCCC[C@H]23)cc1 | 15.6 | > 10 | 47.6 | > 10 | – | – | – |
| CCN(CC)CCCn1c(Cc2ccc(OC)cc2)nc2cc(C(F)(F)F)ccc21 | 16.8 | > 10 | 19.2 | > 10 | – | – | – |
| COCCn1c(Cc2ccc(Cl)c(Cl)c2)nc2cc(C(F)(F)F)ccc21 | 53.8 | > 10 | 41.4 | 10 | – | > 1 | – |
